What follows are compounds tested against T1, OR1A1 (Homo sapiens) (UniProt Q9P1Q5). Conditions: stereoisomer not certain.
T1 sequence (whole entry): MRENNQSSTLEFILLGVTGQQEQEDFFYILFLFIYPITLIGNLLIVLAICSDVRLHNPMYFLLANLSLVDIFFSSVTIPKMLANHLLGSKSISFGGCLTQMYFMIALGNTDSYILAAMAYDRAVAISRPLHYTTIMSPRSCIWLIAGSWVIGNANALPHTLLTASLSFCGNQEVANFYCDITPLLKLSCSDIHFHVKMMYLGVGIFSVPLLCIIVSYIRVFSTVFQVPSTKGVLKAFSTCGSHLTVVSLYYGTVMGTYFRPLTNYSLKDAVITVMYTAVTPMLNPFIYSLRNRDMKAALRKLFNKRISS
How it was run: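 Transient luciferase assays in mammalian cell lines were common, though methods varied by source. The values come from published papers and their supplementary material, with extra details from the original authors when needed. Responsive refers to a measured signal the original authors judged statistically different from baseline, and non-responsive (inactive) to the remainder.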
For `O=C([O-])CCC(=O)[O-].[H+].[H+]`, the “odorant receptor agonist call” value was “inactive”.
With `CCCCC=CC=CC=O` the “odorant receptor agonist call” value was “inactive”.
For `CCCCC(CC)CCC(=O)O` (configuration not stated), the “odorant receptor agonist call” value was “inactive”.
In the case of `CCCCC(=O)O`, the “odorant receptor agonist call” value is reported as “inactive”.
In the case of `CCCCCCC(=O)[O-].[H+]`, the “odorant receptor agonist call” value is reported as “inactive”.
`COC(C=C(C)CCC=C(C)C)OC` was tested, and the “odorant receptor agonist call” value was “inactive”.
`CCOC(=O)Cc1cccc(Br)c1` was tested, and the “odorant receptor agonist call” value was “active”.
For `CSC`, the “odorant receptor agonist call” value was “inactive”.
With `O=C(O)C=Cc1ccc(O)cc1` the “odorant receptor agonist call” value was “inactive”.
`C=CC(O)CCCCC` (configuration not stated) was tested, and the “odorant receptor agonist call” value was “active”.
`CC(=O)C=CC1=C(C)CCCC1(C)C` was tested, and the “odorant receptor agonist call” value was “inactive”.
`CC1=CCC2CC1C2(C)C` (configuration not stated) was tested, and the “odorant receptor agonist call” value was “inactive”.
For `CC(=O)OCc1ccccc1`, the “odorant receptor agonist call” value was “active”.
`CCCC(C)=O` was tested, and the “odorant receptor agonist call” value was “inactive”.
In the case of `CSCCCO`, the “odorant receptor agonist call” value is reported as “inactive”.
With `O=c1ccc2ccccc2o1` the “odorant receptor agonist call” value was “inactive”.
`CCCCCCCCCC(=O)[O-].[H+]` was tested, and the “odorant receptor agonist call” value was “inactive”.
For `CCCCCC=CC=O`, the “odorant receptor agonist call” value was “inactive”.
In the case of `CCc1cnccn1`, the “odorant receptor agonist call” value is reported as “inactive”.
For `COC(=O)C(C)C`, the “odorant receptor agonist call” value was “inactive”.
With `CCOC(=O)C=Cc1ccccc1` the “odorant receptor agonist call” value was “inactive”.
For `CC(=O)OCCc1ccccc1`, the “odorant receptor agonist call” value was “active”.
`CCCCCCC1CCC(=O)O1` (configuration not stated) was tested, and the “odorant receptor agonist call” value was “inactive”.
With `CCC=CCCC=CC=O` the “odorant receptor agonist call” value was “inactive”.
In the case of `CCC=CCCC=CCO`, the “odorant receptor agonist call” value is reported as “inactive”.
In the case of `CC(C)=CCCC(C)CCO` (configuration not stated), the “odorant receptor agonist call” value is reported as “active”.
With `CCOC(=O)C(C)CC` (configuration not stated) the “odorant receptor agonist call” value was “inactive”.
In the case of `CCOC(=O)CCC(C)C`, the “odorant receptor agonist call” value is reported as “inactive”.
For `CC12CCC(CC1=O)C2(C)C` (configuration not stated), the “odorant receptor agonist call” value was “inactive”.
With `CC=Cc1ccc(OC)cc1` the “odorant receptor agonist call” value was “active”.
With `COc1nccnc1CC(C)C` the “odorant receptor agonist call” value was “inactive”.
`CCCC(C)C=O` (configuration not stated) was tested, and the “odorant receptor agonist call” value was “inactive”.
For `CCCCCCCCC=CC=O`, the “odorant receptor agonist call” value was “inactive”.
For `CC(=O)c1ccc(C)cc1`, the “odorant receptor agonist call” value was “inactive”.
In the case of `CCCCC(=O)CC`, the “odorant receptor agonist call” value is reported as “active”.
For `C=C(C)c1ccc(C)cc1`, the “odorant receptor agonist call” value was “inactive”.
`CCO` was tested, and the “odorant receptor agonist call” value was “inactive”.

From the M2OR odorant receptor database
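Further: active if original authors judged signal statistically different from baseline.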
